# KCNQ1 block = inhibitors of human KCNQ1 channel, primary screen, cell-based, thallium flux, high-throughput; AID 2642, 2010; B-score at 10 µM; Potassium voltage-gated channel subfamily KQT member 1 (Homo sapiens), P51787; 1.3% of 310,000 active; CHO-K1 KCNQ1, FluxOR thallium flux fluorescence; hits give high values;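 active means compounds whose thallium flux B-score, printed positive for inhibition, exceeds three library SD while starting fluorescence stays within three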;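 further: channel opened by potassium depolarization with thallium stimulus after 20 min compound exposure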
# Target sequence (P51787 whole entry, looked up): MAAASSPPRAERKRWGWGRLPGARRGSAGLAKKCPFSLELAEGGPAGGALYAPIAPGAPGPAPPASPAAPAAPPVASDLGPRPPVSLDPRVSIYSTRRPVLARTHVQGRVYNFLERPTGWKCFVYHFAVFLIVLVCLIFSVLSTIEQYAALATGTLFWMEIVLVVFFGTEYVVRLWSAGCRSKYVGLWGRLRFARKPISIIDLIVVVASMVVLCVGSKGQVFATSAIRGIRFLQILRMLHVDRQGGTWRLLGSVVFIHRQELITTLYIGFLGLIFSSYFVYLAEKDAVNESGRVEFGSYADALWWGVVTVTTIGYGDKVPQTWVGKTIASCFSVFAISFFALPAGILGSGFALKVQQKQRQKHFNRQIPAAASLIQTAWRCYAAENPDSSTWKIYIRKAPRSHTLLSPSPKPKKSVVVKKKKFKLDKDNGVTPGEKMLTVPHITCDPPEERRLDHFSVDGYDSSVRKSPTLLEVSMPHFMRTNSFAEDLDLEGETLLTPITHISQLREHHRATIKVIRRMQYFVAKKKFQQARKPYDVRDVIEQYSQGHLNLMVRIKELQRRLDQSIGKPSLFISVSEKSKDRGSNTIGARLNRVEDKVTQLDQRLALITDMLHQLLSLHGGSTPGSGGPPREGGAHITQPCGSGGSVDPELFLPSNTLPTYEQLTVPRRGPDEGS
# Cl transport mod = KCC2 cotransporter modulators, thallium flux, primary screen, cell-based, HEK293 KCC2, FluoZin-2 fluorescence, MLSMR; Solute carrier family 12 member 5 (Homo sapiens), Q9H2X9; KCC2 cells, thallium flux FluoZin-2 fluorescence; AID 1456, 2008; B-score of Tl+ flux slope (higher = more flux/activation; lower = inhibition) at 10 µM; 2.2% of 190,000 active;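 active means thallium flux slope and its plate-corrected score both differing from the plate sample mean at a set confidence after two filtering rounds, in either direction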;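 further: slope of fluorescence scaled to starting intensity during 10 to 20 s after thallium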
# SUMO Mot1 rescue = yeast Mot1-301 growth rescue at high temperature, primary screen, SUMOylation pathway inhibitor project, S. cerevisiae, ATP luminescence, 38.5C | S. cerevisiae Mot1-301 growth rescue; percent above DMSO median, 100 means doubled | growth rescue, % at 18.8 µM | 1% of 320,000 active;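 active means every valid replicate shows activation above 250% relative to neutral control wells; inactive means the rest, any valid replicate at or below 250%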;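 further: OY570 slx delta 5 strain wells were the positive control but not used for scaling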
# AI-2 QS mod = Vibrio harveyi AI-2 quorum sensing modulators, primary screen, JMH597 strain, luminescence/OD600 ratio | AID 2094, 2009 | 0.4% of 300,000 active | activity change, % at 7.5 µM | Vibrio harveyi JMH597 AI-2 luminescence/OD600 ratio, 9 h; hits give low values; strain lacks LuxN and CqsS sensors; 0 = neutral-control median; in the data active means activity change below about -75%, passing the limit was not always enough; inconclusive means no clear call, values can overlap the other calls;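 further: luminescence divided by OD600 gain over 9 h not by final OD600 alone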
# KCNQ1 act = potentiators or activators of KCNQ1 channel, primary screen, cell-based, thallium flux, high-throughput | CHO-K1 KCNQ1, thallium flux FluxOR fluorescence; hits give high values | B-score at 10 µM | 0.35% of 310,000 active;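 active means fluorescence ratio B-score, a plate-corrected score, at least three library SD, with initial intensity B-score within 5 SD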
#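 Doses: Single concentration per compound, DMSO matched to controls | Test system: KCNQ1-transfected CHO-K1 cells | Timing: 90 min dye loading and 20 min compound exposure, both at room temperature | Measured by: Kinetic FluxOR thallium fluorescence, 10-s 1-Hz baseline, 110-s post-stimulus read | Medium: Assay buffer with matched DMSO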
# hERG rescue = hERG rescue from dofetilide block, primary screen, cell-based, CHO-hERG, FluxOR thallium flux, dofetilide IC70; activation (rescue from dofetilide block), less the hit threshold, % at 10 µM; AID 1511, 2009; 0.51% of 310,000 active; dofetilide IC70 present; Voltage-gated inwardly rectifying potassium channel KCNH2 (Homo sapiens), Q12809;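 active means activation above the mean of controls blocked by dofetilide plus 5 SD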;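 further: thallium influx through hERG after potassium depolarization seen as dye fluorescence rise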
# KCC2 secondary = KCC2 modulators in sodium-free buffer, confirmation, cell-based, HEK293 KCC2, thallium flux, secondary assay | normalised thallium flux (F/F0 slope) at 10 µM | FluoZin2 fluorescence; hits give high values | 15% of 3,700 active | shares compounds with Cl transport mod;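 active means thallium flux slope above the same plate's solvent-only control mean plus 3 SD; inconclusive means the two replicate wells disagree; inactive means no significant difference from solvent-only control wells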
# KCC2 bumet counter = thallium flux persisting under bumetanide in KCC2 cells, confirmation, counter-screen for KCC2 modulator project, cell-based, HEK293 KCC2, FluoZin2, secondary assay 3. shares compounds with Cl transport mod. HEK293-KCC2 + bumetanide/ouabain; hits give high values. normalized thallium flux at 10 µM. 49% of 3,700 active. AID 1714, 2009;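 active means thallium entry rate above the same plate's blocked-transporter control wells by more than 3 SD; inconclusive means the two repeat wells disagree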;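 further: raw slope of fluorescence over initial fluorescence between 10 and 20 s after thallium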
# KCC2 secondary2 = KCC2 modulators without ouabain present, confirmation, cell-based, HEK293 KCC2, thallium flux, FluoZin2, secondary assay 2 | AID 1715, 2009 | 23% of 3,700 active | normalized thallium flux at 10 µM | thallium flux FluoZin2 fluorescence; actives lie on both sides; F/F0 rise rate, 10–20 s post-thallium | shares compounds with Cl transport mod;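 active means thallium flux slope more than 3 SD above or below the plate's solvent-only control mean, mostly below; inconclusive means the two repeat wells disagreed; inactive means no significant shift from solvent-only controls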;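 further: raw slope with 0.1% DMSO as baseline and bumetanide as block control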
# HEK counter1 = thallium flux modulation in parental HEK cells, confirmation, counter-screen for KCC2 modulator project, cell-based, counterscreen 1. thallium flux rate (normalised fluorescence) at 10 µM. AID 1716, 2009. HEK293 parental cells, thallium flux FluoZin2, ouabain; baseline-ratio fluorescence slope, 10–20 s after thallium. shares compounds with Cl transport mod. 46% of 3,700 active;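 active means thallium flux rate significantly above the same plate's solvent-only control wells, beyond their mean plus 3 SD; inconclusive means the two replicate wells gave conflicting results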
# KCC2 ouabain = KCC2 inhibitors and activators, ouabain retest, confirmation, HEK-KCC2 cells | 48% of 3,700 active | HEK293-KCC2, thallium flux FluoZin2 fluorescence; bidirectional: low = inhibitor, high = activator | raw Tl+ flux slope (below DMSO = inhibition, above = activation) at 10 µM | AID 1717, 2009 | shares compounds with Cl transport mod;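 active means thallium flux slope beyond 3 SD from same-plate DMSO control mean in most replicates, usually higher, sometimes lower; inconclusive means repeat tests gave conflicting results; inactive means no significant difference from controls in most replicates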;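 further: slope of initial-normalized fluorescence between seconds 10 and 20 after thallium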
# HEK counter2 = native HEK Tl+ uptake effects, second counter-screen – HEK cells, counterscreen 2, counter-screen for KCC2 modulator project, confirmation. AID 1718, 2009. HEK293 parental, thallium flux FluoZin-2 fluorescence slope. thallium flux slope at 10 µM. 33% of 3,700 active. shares compounds with Cl transport mod;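 active means thallium flux slope above the same plate's solvent-control mean plus 3 SD in both duplicate wells; inconclusive means duplicate wells that disagreed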;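 further: run without ouabain in cells lacking the KCC2 cotransporter; slope of fluorescence scaled to its starting value between 10 and 20 s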
# Numbers without * were called inactive; i = inactive; ? = inconclusive; . = no result shown. Most compounds without a hit are left out; they make up all but 4.2% or so of the library.
SMILES,KCNQ1 block,Cl transport mod,SUMO Mot1 rescue,AI-2 QS mod,KCNQ1 act,hERG rescue,KCC2 secondary,KCC2 bumet counter,KCC2 secondary2,HEK counter1,KCC2 ouabain,HEK counter2
COc1ccccc1NC(=O)c1ccccc1-c1nc(-c2ccccc2OC)no1,i,4*,-9,39,i,-24,0.0081,0.0052,0.032,0.0035,0.019,0.011
Cc1ccc(Cl)cc1NC(=S)N/N=C/c1cccc2ccccc12,i,30*,9,12,11*,8.5*,0.0091,0.035*,0.033,?,0.028*,0.013
CC(C(=O)Nc1ccc2c(c1)OCO2)N1CCC(N2CCCCC2)CC1 (configuration not stated),.,.,-11,.,.,.,.,.,.,.,.,.
O=C(NCCCc1ccccc1)c1cc([N+](=O)[O-])ccc1Cl,i,-7.5*,-11,45,i,-9,?,0.0045,0.02*,?,0.012*,0.0098
COc1ccc(CN(C(=O)c2nsc(Cl)c2Cl)C(C(=O)NC2CCCCC2)c2ccc(OC)cc2)cc1 (configuration not stated),i,-1.1,6,58,i,-10,.,.,.,.,.,.
Cn1c(=O)[nH]c(=O)c2c1nc(N/N=C/C(Br)=C/c1ccccc1)n2CCO,i,-0.015,49,17,i,-9,.,.,.,.,.,.
Cc1onc(-c2ccccc2)c1C(=O)Nc1ccc(S(=O)(=O)NC(C)(C)C)cc1,i,0.66,-6,21,i,-4,.,.,.,.,.,.
COc1ccc(CCC(=O)Nc2ccc(S(=O)(=O)Nc3ncccn3)cc2)cc1,.,.,-12,.,.,.,.,.,.,.,.,.
COc1ccc(S(=O)(=O)N(C)CC(=O)N2CCN(Cc3ccccc3)CC2)cc1C,i,-4.1*,18,9,i,-9,0.011,0.006,0.026*,0.0039,0.015*,0.012
O=C(CN(c1ccc2c(c1)OCCO2)S(=O)(=O)c1ccccc1)N1CCN(Cc2ccccc2)CC1,i,-4.1*,-14,15,i,-8,0.0061,?,0.023*,0.0072,?,0.01
O=C1CC(N2CCN(S(=O)(=O)c3ccccc3F)CC2)C(=O)N1c1ccccc1Cl (configuration not stated),.,.,27,.,.,.,.,.,.,.,.,.
S=C(NN=C1CCCCCC1)Nc1ccc(Cl)cc1,i,.,0,21,i,-9,.,.,.,.,.,.
N#Cc1ccccc1COc1cccc2c1CCCC2O (configuration not stated),i,.,-3,12,i,-7,.,.,.,.,.,.
CCCCOc1ccc(-c2c(C(=O)Nc3ccccc3)c(C)[nH]c(=S)c2C#N)cc1,i,-0.098,-1,-2,i,-19,.,.,.,.,.,.
Cc1ccc(N2CCN(C(=O)N3CCOCC3)CC2)c(C)c1,i,-0.57,7,9,i,-8,.,.,.,.,.,.
Cc1nc(CNS(=O)(=O)c2cccc(F)c2)cs1,i,0.61,39,-7,i,-3,.,.,.,.,.,.
CC(C)(C)NC(=O)C(c1cccs1)N(CC1CCCO1)C(=O)c1ccc(-c2ccccc2)[nH]1 (configuration not stated),i,-6.6*,5,24,i,-7,0.0088,0.0066,0.022*,0.0055,0.01*,0.0091
OCCNC(=S)NCc1ccccc1,i,1.7,-1,1,i,-3,.,.,.,.,.,.
CC(C)n1c(-c2ccc(N(C)C)cc2)nc2ccccc21,.,-3.3*,-17,.,.,.,0.0071,0.0049,0.028,?,0.017,0.0095
Clc1ccc(CSc2ccc(-c3ccccn3)nn2)cc1,i,0.19,-27,12,i,-11,.,.,.,.,.,.
O=C(/C=C/c1ccco1)N1CCC(Cc2ccccc2)CC1,i,-4.9*,73,30,i,-7,0.007,0.005,0.021*,0.0074,0.014*,0.0099
S=c1[nH]nc(-c2ccc3ccccc3n2)n1-c1ccccc1Cl,i,6*,-10,24,i,-8,0.011,0.026*,0.033,0.013*,0.025,0.01
Cc1ccc(S(=O)(=O)NCc2ccc(C(=O)N3CCN(Cc4ccccc4)CC3)cc2)cc1,i,-2.6*,-11,14,i,-4,0.0061,?,0.027*,0.0072,?,0.01
O=C(NNC(=O)C1CC2CCC1C2)c1sc2ccccc2c1Cl (configuration not stated),i,9.5*,-5,30,i,-8,0.01,0.041*,0.031,0.019*,0.025,0.012*

# Screens as filed in PubChem BioAssay.
